Reference: ChEMBL document CHEMBL1136806, “Synthesis and in vitro and in vivo antimalarial activity of N1-(7-chloro-4-quinolyl)-1,4-bis(3-aminopropyl)piperazine derivatives” (J Med Chem, 2003)

Assays:
MRC5 [1] = assay: Cytotoxicity was tested on human diploid embryonic lung cell line (MRC-5) (in vitro); type: functional
Plasmodium falciparum [2] = assay: In vitro antimalarial activity against Plasmodium falciparum FcB1; type: functional, organism-based
Summary of the method: (§1)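 Asynchronous P. falciparum FcB1 cultures in human erythrocytes (0.5% parasitemia, 1% hematocrit) were exposed to serial dilutions for 24 h at 37 °C. [3H]-hypoxanthine was then added. Incorporation was compared with drug-free controls, DMSO ≤0.1%. IC50 came from the concentration–response curve, reported as mean ± SD of three experiments.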

[3] = Partition coefficient was determined by dividing the concentration of compound in 1-octanol by concentration in aqueous phase at pH 5.0; type: physicochemical; conditions: 1-octanol/aqueous phase, read-out: Log D5.0
[4] = Partition coefficient was determined by dividing the concentration of compound in 1-octanol by concentration in aqueous phase at pH 7.4; type: physicochemical; conditions: 1-octanol/aqueous phase, read-out: Log D7.4
MRC5 [5] = assay: Cytotoxicity of compound was tested on human diploid embryonic lung cell line (MRC-5); type: functional
[6] = Vacuolar accumulation ratio was determined; type: functional
Summary of the method: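 Calculated, not measured: Henderson–Hasselbalch-derived equation using predicted pKa values, assuming vacuolar pH 5.0 and external pH 7.4.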

Plasmodium falciparum [7] = assay: Antimalarial activity against Plasmodium falciparum FcB1; type: functional, organism-based; summary of the method: as §1

| IC50 (Plasmodium falciparum [2]) | logD [4] | Compound | CC50 (MRC5 [1]) | also measured |
| --- | --- | --- | --- | --- |
| 26.2 nM | – | Clc1ccc2c(NCCCN3CCN(CCCN(CCc4ccccc4)CCc4ccccc4)CC3)ccnc2c1 | 1000 nM | – |
| 9.6 nM | – | COc1ccc(CN(CCCN2CCN(CCCNc3ccnc4cc(Cl)ccc34)CC2)Cc2ccc(OC)cc2)cc1 | 1000 nM | – |
| 18.5 nM | – | Clc1ccc2c(NCCCN3CCN(CCCNCCc4ccccc4)CC3)ccnc2c1 | 5000 nM | – |
| – | > 2.78 | O=C(NCCCN1CCN(CCCNc2ccnc3cc(Cl)ccc23)CC1)c1ccc([N+](=O)[O-])cc1 | – | logD [3]: 0.31 |
| – | – | CCN(CC)CCCC(C)Nc1ccnc2cc(Cl)ccc12 (stereo not drawn) [CHLOROQUINE] | – | CC50 (MRC5 [5]): 50000 nM; VAR [6]: 53600 |
| 74.1 nM | – | Clc1ccc2c(NCCCN3CCN(CCCNCc4ccnc5ccccc45)CC3)ccnc2c1 | 1200 nM | – |
| – | – | Clc1ccc2c(NCCCN3CCN(CCCNc4ccnc5cc(Cl)ccc45)CC3)ccnc2c1 | – | CC50 (MRC5 [5]): < 1000 nM; IC50 (Plasmodium falciparum [7]): 23 nM |
| – | 1.06 | CCCC(=O)NCCCN1CCN(CCCNc2ccnc3cc(Cl)ccc23)CC1 | – | – |
| – | 1.92 | CCCCN(CCCC)CCCN1CCN(CCCNc2ccnc3cc(Cl)ccc23)CC1 | – | logD [3]: -1.75 |
| – | > 2.78 | O=C(NCCCN1CCN(CCCNc2ccnc3cc(Cl)ccc23)CC1)C1CC1 | – | logD [3]: -0.23 |
| 67.4 nM | – | O=C(Cc1ccccc1)NCCCN1CCN(CCCNc2ccnc3cc(Cl)ccc23)CC1 | 4000 nM | – |
| – | 1.16 | Clc1ccc2c(NCCCN3CCN(CCCN(CC4CC4)CC4CC4)CC3)ccnc2c1 | – | logD [3]: < -2.78 |

| Compound | IC50 (Plasmodium falciparum [2]) | logD [4] | CC50 (MRC5 [1]) | also measured |
| --- | --- | --- | --- | --- |
| COc1ccc(C(=O)NCCCN2CCN(CCCNc3ccnc4cc(Cl)ccc34)CC2)cc1 | 20.2 nM | – | 4000 nM | – |
| O=C(NCCCN1CCN(CCCNc2ccnc3cc(Cl)ccc23)CC1)c1cccc(Oc2ccccc2)c1 | 20.8 nM | – | 5000 nM | VAR [6]: 29500 |
